Compound activity deposited in PubChem BioAssay by several laboratories.
Thrombin inh: thrombin (human) inhibition; P00734; alpha-thrombin, Boc-VPR-AMC fluorogenic substrate cleavage; inhibition, % at 5 µM; 0.26% of 220,000 active;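 active = inhibition at or above 40%; inactive = inhibition below 40%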
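Test system: human alpha-thrombin; medium: pH 7.5 Tris-saline with Tween 20; times: reaction at room temperature; signal: AMC fluorescence at 355 nm excitation and 460 nm emission; also added: Boc-VPR-AMC substrate, 15 µM final; dosing: one concentration per compound, 5 µM, with 0.2% DMSO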
FXIIa inh: factor XIIa (human) inhibition. purified FXIIa, Boc-QGR-AMC fluorogenic substrate, 2 h. AID 800. inhibition, % at 5 µM. 0.3% of 220,000 active. P00748; in the data active = inhibition above about 40%
Furin inhibitor: inhibitors of human furin. P09958. 0.061% of 220,000 active. inhibition, % at 20 µM or 30 µM. purified furin, fluorogenic substrate cleavage; in the data active = inhibition above about 25%
Target sequence (P09958 108-714 limits assumed): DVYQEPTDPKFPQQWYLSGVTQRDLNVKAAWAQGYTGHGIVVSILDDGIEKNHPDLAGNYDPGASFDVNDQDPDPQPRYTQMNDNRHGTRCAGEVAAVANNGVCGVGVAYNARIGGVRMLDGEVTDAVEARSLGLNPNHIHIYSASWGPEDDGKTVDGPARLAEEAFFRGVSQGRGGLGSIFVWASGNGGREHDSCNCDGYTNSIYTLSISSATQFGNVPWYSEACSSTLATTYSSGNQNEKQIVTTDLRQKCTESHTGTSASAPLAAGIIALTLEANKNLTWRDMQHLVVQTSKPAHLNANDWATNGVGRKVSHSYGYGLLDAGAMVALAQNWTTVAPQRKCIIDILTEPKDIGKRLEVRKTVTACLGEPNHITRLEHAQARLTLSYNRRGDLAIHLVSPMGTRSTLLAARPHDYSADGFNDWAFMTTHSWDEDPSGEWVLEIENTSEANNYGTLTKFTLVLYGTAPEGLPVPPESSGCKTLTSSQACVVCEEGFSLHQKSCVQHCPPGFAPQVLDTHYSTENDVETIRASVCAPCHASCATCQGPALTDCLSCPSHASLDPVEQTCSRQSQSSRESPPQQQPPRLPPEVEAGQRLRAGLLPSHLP
hK5 inh: kallikrein 5 (human) inhibition | Q9Y337 | inhibition, % at 5 µM | AID 873 | recombinant hK5, fluorogenic AMC substrate cleavage | 0.59% of 210,000 active;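 active = inhibition of 40% or more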
m-calpain inh: calpain II (pig) inhibition. 0.37% of 220,000 active. purified calpain II, fluorogenic peptide substrate, 30 min. AID 1236. inhibition, % at 16 µM;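 active = inhibition above about 50%, limit read from the data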
FXIa inh: factor XIa (human) inhibition; P03951; 0.14% of 220,000 active; purified FXIa, Boc-Glu-Ala-Arg-AMC fluorogenic substrate; inhibition, % at 5 µM;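 active = inhibition of at least 40%; inactive = inhibition below 40%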;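 also: fluorescence of freed AMC excited at 355 nm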
A number is an active result; i = inactive; nt = no result given. A selection: hits, their analogues and other compounds. The true share with any hit is near 1.4%.

SMILES	Thrombin inh	FXIIa inh	Furin inhibitor	hK5 inh	m-calpain inh	FXIa inh
COc1cc(/C=N/O)ccc1OCc1ccc(C(=O)O)cc1	i	i	i	i	i	i
CC(OC(=O)CCCN1C(=O)c2ccccc2C1=O)C(=O)Nc1ncc(Cl)cc1Cl (centres undefined)	i	i	i	70	i	i
OC1(c2ccc3c(c2)OCO3)CCN(Cc2ccc(F)cc2)CC1	i	i	i	i	i	i
CCC(=O)Nc1cccc(-c2nc3ccccc3c(=O)o2)c1	i	i	i	47	i	i
Cc1sc2cc(-c3cccc([N+](=O)[O-])c3)c(-c3cccc([N+](=O)[O-])c3)c[n+]2c1C	i	i	i	i	i	i
Cc1ccc(C)n1-c1ccc(-c2nnco2)cc1	40	i	i	i	i	i
COCc1cc(OC)nc(-c2csc(C)n2)n1	i	i	i	i	i	i
CSc1nc(Sc2ccccc2)c2ccccc2n1	i	i	i	i	i	i
O=C(c1ccc(-c2ccc([N+](=O)[O-])cc2)o1)N1CCCCC1	60.6	i	i	i	i	i
O=C(O)CC1(CC(=O)NCc2ccncc2)CCCCC1	i	41.4	i	i	i	i
CCc1cccc(CC)c1NC(=O)c1ccccc1CCc1ccccc1	i	i	i	i	i	i
O=C(N=Nc1c(O)[nH]c2ccc([N+](=O)[O-])cc12)c1cc(-c2ccccc2Cl)nc2ccccc12	i	i	i	i	69.0	i
O=C(NC1=NCCS1)C1COc2ccccc2O1 (centres undefined)	i	i	i	i	i	i
COC(=O)c1nc(NC(C)=O)n[nH]1	i	48.0	i	i	i	i
Cc1c(Cl)c(=O)oc2cc(OC(C)C)ccc12	i	i	i	i	i	i
CC(=O)Nc1ccc(NC(=O)Nc2cccc(C)c2C)cc1	i	i	i	i	i	i
C[C@H](N)c1nnc(SCC(=O)N(C)C)o1	i	i	i	i	i	i
CCOC(=O)COc1ccc2nsnc2c1Cl	i	i	i	101.7	nt	i
O=C(CSc1ncnc2c1oc1ccccc12)Nc1ccccc1C(F)(F)F	i	i	i	46.6	i	i
Cc1ccc(NC(=S)Nc2ccc3cn[nH]c3c2)cc1C	i	i	i	i	i	i
O=C(Nc1cccnc1)c1ccccc1O	i	i	i	i	i	i
O=C(COC(=O)CCc1ccccc1)NC12CC3CC(CC(C3)C1)C2	i	i	i	i	50	i
CCC(=O)Nc1nc(-c2ccccc2)nc(SC)c1C(C)=O	i	i	i	i	i	i
Clc1ccc(Cn2ncc3c(N4CCCC4)ncnc32)cc1	i	i	i	44	i	i
Cc1ccc(NC(=S)NCCc2ccccc2)nc1	i	i	i	i	i	54
SMILES	Thrombin inh	FXIIa inh	Furin inhibitor	hK5 inh	m-calpain inh	FXIa inh
COCCN1C=C2C(=O)C(C)(OC(=O)CCc3ccccc3)C(=O)C=C2C=C1c1ccc(C#N)cc1 (centres undefined)	i	i	i	i	i	i
COc1ccc(-c2c(C)nn3c(N4CCC5(CC4)OCCO5)cc(C)nc23)cc1OC	i	i	i	i	i	i
COC(=O)C(C)Sc1nnc(Cc2cc(=O)[nH]c(=O)[nH]2)n1-c1ccc(Cl)cc1 (centres undefined)	i	42.6	i	i	i	i
O=c1c2sc3ccccc3c2[nH]c(=S)n1CCN1CCOCC1	i	i	i	i	i	i
Cc1ccc(-c2nn(-c3ccccc3)cc2/C=N/NS(=O)(=O)c2ccccc2)cc1	i	45.3	i	i	i	i
N#Cc1c(NC(=O)CCn2cnc3ccccc3c2=O)oc(-c2ccccc2)c1-c1ccccc1	i	i	28.3	i	i	i
O=C(NC(=S)N1CCN(C/C=C/c2ccccc2)CC1)c1cccnc1	i	i	i	i	i	i
COc1ccc(S(=O)(=O)c2cnc3ccccc3n2)cc1	i	i	i	i	i	i
O=C1CC(SCc2nc3ccccc3[nH]2)C(=O)N1c1cccc(Cl)c1 (centres undefined)	i	i	i	i	i	i
Cc1nc(Nc2ccccc2)sc1C(=O)c1ccccc1	i	i	i	i	51	i
CC(C)CCNC(=O)NC(=O)CSc1nnc(-c2ccccc2F)n1N	i	i	i	76	i	i
CCOC(=O)c1cc(CC)sc1/N=C/C1C(=O)CCCC1=O	i	i	i	i	i	i
COCC(=O)n1nc(-c2ccccc2)nc1NCc1ccc(N(C)C)cc1	i	i	i	i	i	i
CCOc1cccc2c1OC1(C)CC2NC(=O)N1Cc1ccccc1 (centres undefined)	i	i	i	i	i	62.2
COc1ccc(OC)c(CNC(=O)C2CCN(C(=O)N(C)C)CC2)c1	i	i	i	i	i	i
CC(=O)NC(CC(=O)NC1CCCCCC1)c1ccccc1 (centres undefined)	i	i	i	i	i	i
CCCCCOc1ccc(C(=O)NC(C(=O)O)C(C)C)cc1 (centres undefined)	i	i	i	41.0	i	i
CCNC(=O)c1c(C)nc2ccccn12	i	i	i	i	i	i
C=CCn1c(SCC(=O)Nc2nnc(CC)s2)nnc1-c1cccnc1	i	i	i	i	i	i
CCCCCCCCC[n+]1cccc2c3ccccc3ccc21	i	i	i	i	i	i
Cc1oc(-c2ccc(F)cc2)nc1CN(Cc1ccccn1)CC1CCCO1 (centres undefined)	i	i	i	i	i	i
O=C1CC(C(=O)Nc2ccccc2)C2(CCCC2)O1 (centres undefined)	i	i	i	i	i	i
CCCSc1nnc(NC(=O)Nc2ccc(F)cc2)s1	i	i	i	i	i	i
COc1cccc(/C=N/NC(=O)c2ccc(-c3ccccc3)cc2)c1O	i	i	i	i	i	i
Cc1nn(C)c(C)c1S(=O)(=O)N1CCC(C(=O)NCCC2=CCCCC2)CC1	42	41	i	65	i	i
SMILES	Thrombin inh	FXIIa inh	Furin inhibitor	hK5 inh	m-calpain inh	FXIa inh
Cc1cc(OCC(=O)Nc2ccc(CN3CCCCC3)cc2)ccc1Cl	i	i	i	42	i	i
Cc1ccc(SCCNC(=S)Nc2cc(C)cc(C)c2)cc1	i	i	i	i	51.8	i
O=C(CN1CCCN(S(=O)(=O)c2ccc(Br)cc2)CC1)Nc1ccc2c(c1)OCO2	i	i	i	i	i	i
CC(C)(C)OC(=O)NCCCC[C@H](NC(=O)c1nc[nH]c1C(=O)N[C@@H](CCCCNC(=O)OC(C)(C)C)C(=O)OC(C)(C)C)C(=O)OC(C)(C)C	i	i	i	i	i	i
Cc1ccccc1-n1cnc2cc(NCc3cccs3)ccc21	41	i	i	40	i	i
Cc1ccnc(Nc2nc3ccccc3o2)n1	i	i	i	i	133.1	i
CCOC(=O)C1=C(CNC(C)(C)CC(C)(C)C)NC(=O)NC1c1cccc([N+](=O)[O-])c1 (centres undefined)	nt	i	i	i	61.0	i
